# Measured values taken from ChEMBL document CHEMBL4725330, “The design, synthesis and evaluation of 2-aminobenzoxazole analogues as potent and orally efficacious ChemR23 inhibitors” (Bioorg Med Chem, 2020).
# Columns and labels:
# [1] = target: T1, Chemerin-like receptor 1 (Homo sapiens, UniProt Q99788); assay: Inhibition of chemR23 in human CAL1 cells assessed as inhibition of chemerin-induced intracellular calcium ion concentration preincubated for 45 mins followed by human chemerin addition by FDSS6000 analysis; type: functional, cell-based
# T1 sequence (Q99788 whole entry): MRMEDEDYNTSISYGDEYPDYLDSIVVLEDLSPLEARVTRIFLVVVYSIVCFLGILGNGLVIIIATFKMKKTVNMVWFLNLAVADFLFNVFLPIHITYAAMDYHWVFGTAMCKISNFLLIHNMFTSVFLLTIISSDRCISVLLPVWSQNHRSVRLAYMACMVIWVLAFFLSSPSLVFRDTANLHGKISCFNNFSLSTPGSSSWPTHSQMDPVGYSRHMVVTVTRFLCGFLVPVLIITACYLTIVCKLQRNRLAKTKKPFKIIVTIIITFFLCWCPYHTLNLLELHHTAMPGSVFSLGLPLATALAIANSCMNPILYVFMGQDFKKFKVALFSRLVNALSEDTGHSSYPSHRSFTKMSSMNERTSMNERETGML
# [2] = AUC (0 to infinity) in cynomolgus monkey at 1 mg/kg, po administered as cassette dose by LC-MS/MS analysis; type: ADME, organism-based, Macaca fascicularis; design: time infinity, route oral, dose 1 mg/kg; settings: in vivo
# Outline: (§1)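 Cassette oral dosing, 1.0 mg/kg as a suspension in 0.5% methylcellulose, to fed cynomolgus monkeys. Plasma was obtained from blood, deproteinized with ice-cold acetonitrile containing internal standard, and measured by LC/MS/MS against a calibration curve using analyte/IS peak-area ratios. Values are means of three determinations.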
# [3] = Fraction unbound in cynomolgus monkey plasma at 1 mg/kg, po administered as cassette dose incubated for 16 to 24 hrs by equilibrium dialysis based LC-MS analysis; type: ADME, organism-based, Macaca fascicularis; settings: in vivo, time 16-24 hrs
# Outline: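 Monkey plasma diluted with PBS and spiked with compound at 1 µM (final DMSO 0.05% v/v) was equilibrium-dialysed against PBS (membrane MWCO 12000–14000) for 16–24 h at 37 °C in a CO2 incubator. Both sides were deproteinized with acetonitrile containing IS and analysed by LC-MS/MS. Undiluted fu,p was calculated from the diluted value using the dilution factor.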
# [4] = Half-life in cynomolgus monkey at 1 mg/kg, po administered as cassette dose by LC-MS/MS analysis; type: ADME, organism-based, Macaca fascicularis; settings: in vivo; outline: as §1
# [5] = Cmax in cynomolgus monkey at 1 mg/kg, po administered as cassette dose by LC-MS/MS analysis; type: ADME, organism-based, Macaca fascicularis; design: route oral, dose 1 mg/kg; settings: in vivo; outline: as §1
# [6] = Oral bioavailability in cynomolgus monkey at 1 mg/kg and 0.1 mg/kg, iv administered as cassette dose by LC-MS/MS analysis; type: ADME, organism-based, Macaca fascicularis; settings: in vivo
# Outline: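 Plasma was deproteinized with ice-cold acetonitrile containing internal standard and quantified by LC/MS/MS against a calibration curve from analyte/IS peak-area ratios. Values are means of three determinations.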
# [7] = MRT in cynomolgus monkey at 10 mg/kg, po by LC-MS/MS; type: ADME, organism-based, Macaca fascicularis; settings: in vivo
# Outline: (§2)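 Single-compound oral dosing, 10 mg/kg as a suspension in 0.5% methylcellulose, to fed cynomolgus monkeys. Plasma was deproteinized with ice-cold acetonitrile plus internal standard and quantified by LC/MS/MS from analyte/IS peak-area ratios on a calibration curve. Values are means of three determinations.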
# [8] = AUC (0 to infinity) in cynomolgus monkey at 10 mg/kg, po by LC-MS/MS analysis; type: ADME, organism-based, Macaca fascicularis; design: time infinity, route oral, dose 10 mg/kg; settings: in vivo; outline: as §2
# [9] = Half-life in cynomolgus monkey at 10 mg/kg, po by LC-MS/MS analysis; type: ADME, organism-based, Macaca fascicularis; settings: in vivo; outline: as §2
# [10] = Ratio of fraction unbound in cynomolgus monkey plasma at 10 mg/kg to IC50 of inhibition of chemR23 in human CAL1 cells; type: organism-based; settings: in vivo
# [11] = Cmax in cynomolgus monkey at 10 mg/kg, po by LC-MS/MS analysis; type: ADME, organism-based, Macaca fascicularis; design: route oral, dose 10 mg/kg; settings: in vivo; outline: as §2
SMILES,IC50 [1] [nM],AUC(0-inf) [2] [ng·h/mL],Fu [3],half-life [4] [h],Cmax [5] [ng/mL],further results
CCCCN(c1nc2c(-n3cccn3)cccc2o1)[C@H](C)c1ccc(-c2ccccc2-c2nnn[nH]2)cc1,330,–,–,–,–,–
CCCCN(c1nc2ccccc2o1)[C@H](C)c1ccc(-c2c(C)cccc2-c2nnn[nH]2)cc1,210,–,–,–,–,–
CCCCN(c1nc2c(-c3ccncc3)cccc2o1)[C@H](C)c1ccc(-c2ccccc2-c2nnn[nH]2)cc1,300,–,–,–,–,–
C[C@H](c1ccc(-c2cc(F)ccc2-c2nc(=O)o[nH]2)cc1)N(CC1CC1)c1nc2c(C(=O)O)cccc2o1,2.3,4410,0.00977 fraction (unitless),4.1,1490,bioavailability [6]: 82%
CCCCN(c1nc2c(-c3ccccn3)cccc2o1)[C@H](C)c1ccc(-c2ccccc2-c2nnn[nH]2)cc1,–,248,0.129 fraction (unitless),5.9,64,–
CCCCN(c1nc2c(C(=O)N(C)C)cccc2o1)[C@H](C)c1ccc(-c2ccccc2-c2nnn[nH]2)cc1,13,104,0.411 fraction (unitless),3.2,27.5,bioavailability [6]: 6.7%
C[C@H](c1ccc(-c2cc(Cl)ccc2-c2nc(=O)o[nH]2)cc1)N(CC1CC1)c1nc2c(C(=O)O)cccc2o1,–,1300,0.0108 fraction (unitless),0.8,518,–
CCCCN(c1nc2c(-c3cccnc3)cccc2o1)[C@H](C)c1ccc(-c2ccccc2-c2nnn[nH]2)cc1,> 1000,–,–,–,–,–
CCCCN(c1nc2ccccc2o1)[C@H](C)c1ccc(-c2c(F)cccc2-c2nnn[nH]2)cc1,160,–,–,–,–,–
C[C@H](c1ccc(-c2ccccc2-c2nc(=O)o[nH]2)cc1)N(CC1CC1)c1nc2c(C(=O)O)cccc2o1,11,11600,0.00851 fraction (unitless),2.6,3830,bioavailability [6]: 60%
CCCCN(c1nc2c(-c3nccn3C)cccc2o1)[C@H](C)c1ccc(-c2ccccc2-c2nnn[nH]2)cc1,–,152,0.299 fraction (unitless),3.9,79.9,bioavailability [6]: 7.5%
CCCCN(c1nc2c(C(=O)O)cccc2o1)[C@H](C)c1ccc(-c2ccccc2-c2nnn[nH]2)cc1,17,429,0.0285 fraction (unitless),3.7,115,bioavailability [6]: 8.2%
CCCCN(c1nc2c(NS(C)(=O)=O)cccc2o1)[C@H](C)c1ccc(-c2ccccc2-c2nnn[nH]2)cc1,14,73.8,0.0203 fraction (unitless),4.7,26.5,–
CCCCN(c1nc2ccccc2o1)[C@H](C)c1ccc(-c2ccc(C)cc2-c2nnn[nH]2)cc1,2100,–,–,–,–,–
CCCCN(c1nc2c(COC)cccc2o1)[C@H](C)c1ccc(-c2ccccc2-c2nnn[nH]2)cc1,29,–,–,–,–,–
CCCCN(c1nc2ccccc2o1)[C@H](C)c1ccc(-c2cc(Cl)ccc2-c2nnn[nH]2)cc1,65,–,–,–,–,–
CCCCN(c1nc2ccccc2o1)[C@H](C)c1ccc(-c2cc(C)ccc2-c2nnn[nH]2)cc1,53,–,–,–,–,–
CCCCN(c1nc2ccccc2o1)[C@H](C)c1ccc(-c2ccc(Cl)cc2-c2nnn[nH]2)cc1,> 3000,–,–,–,–,–
CCCCN(c1nc2c(C(=O)NC)cccc2o1)[C@H](C)c1ccc(-c2ccccc2-c2nnn[nH]2)cc1,–,25.7,0.0975 fraction (unitless),1.3,9.74,–
CCCCN(c1nc2c(C(=O)NS(C)(=O)=O)cccc2o1)[C@H](C)c1ccc(-c2ccccc2-c2nnn[nH]2)cc1,14,22.2,0.103 fraction (unitless),2.7,22.6,–
CCCCN(c1nc2c(-c3cccn3C)cccc2o1)[C@H](C)c1ccc(-c2ccccc2-c2nnn[nH]2)cc1,130,–,–,–,–,–
CCCCN(c1nc2ccccc2o1)[C@H](C)c1ccc(-c2ccccc2-c2nnn[nH]2)cc1,–,44.3,0.0713 fraction (unitless),3.2,12.8,bioavailability [6]: 1.8%
CCCCN(c1nc2ccccc2o1)[C@H](C)c1ccc(-c2ccc(C(F)(F)F)cc2-c2nnn[nH]2)cc1,> 3000,–,–,–,–,–
CCCCN(c1nc2ccccc2o1)[C@H](C)c1ccc(-c2ccc(OC)cc2-c2nnn[nH]2)cc1,3000,–,–,–,–,–
CCCCN(c1nc2c(C(=O)O)cccc2o1)[C@H](C)c1ccc(-c2cc(Cl)ccc2-c2nc(=O)o[nH]2)cc1,1.2,1040,0.0135 fraction (unitless),2,361,MRT [7]: 4.1 h; AUC(0-inf) [8]: 7090 ng·h/mL; bioavailability [6]: 42%; half-life [9]: 2 h; Ratio [10]: 0.5; Cmax [11]: 2110 ng/mL
CCCCN(c1nc2ccccc2o1)[C@H](C)c1ccc(-c2cc(F)ccc2-c2nnn[nH]2)cc1,75,–,–,–,–,–
CCCCN(c1nc2c(NC(C)=O)cccc2o1)[C@H](C)c1ccc(-c2ccccc2-c2nnn[nH]2)cc1,22,41.6,0.102 fraction (unitless),2.2,13.2,–
CCCCN(c1nc2c(CO)cccc2o1)[C@H](C)c1ccc(-c2ccccc2-c2nnn[nH]2)cc1,24,20,0.112 fraction (unitless),1.6,9.68,bioavailability [6]: 0.8%
CCCCN(c1nc2c(C(=O)O)cccc2o1)[C@H](C)c1ccc(-c2cc(F)ccc2-c2nc(=O)o[nH]2)cc1,2.7,1630,0.00736 fraction (unitless),2.2,610,–
CCCCN(c1nc2ccccc2o1)[C@H](C)c1ccc(-c2cc(C(F)(F)F)ccc2-c2nnn[nH]2)cc1,1320,–,–,–,–,–
